# Source: ChEMBL document CHEMBL3616442, “Unconventional Knoevenagel-type indoles: Synthesis and cell-based studies for the identification of pro-apoptotic agents” (Eur J Med Chem, 2015)
# How the values were obtained:
# Type in all cases: functional
# [1] = Growth inhibition of human LOXIMVI cells after 48 hrs by sulforhodamine B assay; details: LOX IMVI
# Summary of the method: (§1)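 NCI 60-cell-line screen. Compounds tested at five 10-fold dilutions from 10^-4 to 10^-8 M. Cells exposed for the last 48 h of a 72 h incubation, growth estimated by sulforhodamine B protein assay. GI50 is the concentration giving 50% growth inhibition. Values beyond the tested range are expressed as greater or lesser than the extreme concentration.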
# TK-10 = assay: Growth inhibition of human TK10 cells after 48 hrs by sulforhodamine B assay; details: TK-10, 48 h
# SK-MEL-2 = assay: Growth inhibition of human SK-MEL-2 cells after 48 hrs by sulforhodamine B assay; details: SK-MEL-2, 48 h
# HOP-62 = assay: Growth inhibition of human HOP62 cells after 48 hrs by sulforhodamine B assay; details: HOP-62, 48 h; summary of the method: as §1
# HT-29 = assay: Growth inhibition of human HT-29 cells after 48 hrs by sulforhodamine B assay; details: HT-29, 48 h; summary of the method: as §1
# UO-31 = assay: Growth inhibition of human UO31 cells after 48 hrs by sulforhodamine B assay; details: UO-31, 48 h
# M14 = assay: Growth inhibition of human M14 cells after 48 hrs by sulforhodamine B assay; details: M14, 48 h; summary of the method: as §1
# CAKI-1 = assay: Growth inhibition of human CAKI-1 cells after 48 hrs by sulforhodamine B assay; details: CAKI-1, 48 h; summary of the method: as §1
# [2] = Growth inhibition of human EKVX cells after 48 hrs by sulforhodamine B assay; summary of the method: as §1
# [3] = Growth inhibition of human RPMI8226 cells after 48 hrs by sulforhodamine B assay; details: RPMI-8226, 48 h
# SF-268 = assay: Growth inhibition of human SF268 cells after 48 hrs by sulforhodamine B assay; details: SF-268, 48 h
# A498 = assay: Growth inhibition of human A498 cells after 48 hrs by sulforhodamine B assay; details: A498, 48 h; summary of the method: as §1
# NCI-H522 = assay: Growth inhibition of human NCI-H522 cells after 48 hrs by sulforhodamine B assay; details: NCI-H522, 48 h; summary of the method: as §1
# UACC-257 = assay: Growth inhibition of human UACC257 cells after 48 hrs by sulforhodamine B assay; details: UACC-257, 48 h
# 786-0 = assay: Growth inhibition of human 786-0 cells after 48 hrs by sulforhodamine B assay; details: 786-0, 48 h; summary of the method: as §1
# SR = assay: Growth inhibition of human SR cells after 48 hrs by sulforhodamine B assay
# [4] = Growth inhibition of human HCC2998 cells after 48 hrs by sulforhodamine B assay; details: HCC 2998, 48 h; summary of the method: as §1
# DU-145 = assay: Growth inhibition of human DU145 cells after 48 hrs by sulforhodamine B assay; details: DU-145, 48 h; summary of the method: as §1
# [5] = Growth inhibition of human SF539 cells after 48 hrs by sulforhodamine B assay; details: SF-539, 48 h
# NCI-H460 = assay: Growth inhibition of human NCI-H460 cells after 48 hrs by sulforhodamine B assay; details: NCI-H460, 48 h; summary of the method: as §1
# Malme-3M = assay: Growth inhibition of human MALME-3M cells after 48 hrs by sulforhodamine B assay; summary of the method: as §1
# [6] = Growth inhibition of human Hs 578T cells after 48 hrs by sulforhodamine B assay; summary of the method: as §1
# OVCAR-3 = assay: Growth inhibition of human OVCAR3 cells after 48 hrs by sulforhodamine B assay; details: OVCAR-3, 48 h; summary of the method: as §1
# A549 = assay: Growth inhibition of human A549 cells after 48 hrs by sulforhodamine B assay; details: A549, 48 h; summary of the method: as §1
# [7] = Growth inhibition of human RXF393 cells after 48 hrs by sulforhodamine B assay; details: RXF 393, 48 h
# NCI-H226 = assay: Growth inhibition of human NCI-H226 cells after 48 hrs by sulforhodamine B assay; details: NCI-H226, 48 h; summary of the method: as §1
# OVCAR-5 = assay: Growth inhibition of human OVCAR5 cells after 48 hrs by sulforhodamine B assay; details: OVCAR-5, 48 h
# [8] = Growth inhibition of human HOP92 cells after 48 hrs by sulforhodamine B assay; details: HOP-92, 48 h; summary of the method: as §1
# SK-MEL-28 = assay: Growth inhibition of human SK-MEL-28 cells after 48 hrs by sulforhodamine B assay; details: SK-MEL-28, 48 h
# OVCAR-8 = assay: Growth inhibition of human OVCAR8 cells after 48 hrs by sulforhodamine B assay; details: OVCAR-8, 48 h
# [9] = Growth inhibition of human NCI-ADR-RES cells after 48 hrs by sulforhodamine B assay; summary of the method: as §1
# NCI-H322M = assay: Growth inhibition of human NCI-H322M cells after 48 hrs by sulforhodamine B assay; summary of the method: as §1
# SNB-19 = assay: Growth inhibition of human SNB19 cells after 48 hrs by sulforhodamine B assay; details: SNB-19, 48 h
# PC-3 = assay: Growth inhibition of human PC3 cells after 48 hrs by sulforhodamine B assay; details: PC-3, 48 h
# MDA-MB-468 = assay: Growth inhibition of human MDA-MB-468 cells after 48 hrs by sulforhodamine B assay; details: MDA-MB-468, 48 h; summary of the method: as §1
# MCF7 = assay: Growth inhibition of human MCF7 cells after 48 hrs by sulforhodamine B assay; details: MCF7, 48 h; summary of the method: as §1
# IGROV-1 = assay: Growth inhibition of human IGROV1 cells after 48 hrs by sulforhodamine B assay; details: IGROV-1, 48 h; summary of the method: as §1
# [10] = Growth inhibition of human COLO205 cells after 48 hrs by sulforhodamine B assay; details: COLO 205, 48 h; summary of the method: as §1
# SNB-75 = assay: Growth inhibition of human SNB75 cells after 48 hrs by sulforhodamine B assay; details: SNB-75, 48 h
# [11] = Growth inhibition of human SF295 cells after 48 hrs by sulforhodamine B assay; details: SF-295, 48 h
# UACC-62 = assay: Growth inhibition of human UACC62 cells after 48 hrs by sulforhodamine B assay; details: UACC-62, 48 h
# [12] = Growth inhibition of human BT549 cells after 48 hrs by sulforhodamine B assay; details: BT-549, 48 h; summary of the method: as §1
# T47D = assay: Growth inhibition of human T47D cells after 48 hrs by sulforhodamine B assay
# [13] = Growth inhibition of human MOLT4 cells after 48 hrs by sulforhodamine B assay; details: MOLT-4, 48 h; summary of the method: as §1
# SK-MEL-5 = assay: Growth inhibition of human SK-MEL-5 cells after 48 hrs by sulforhodamine B assay; details: SK-MEL-5, 48 h
# K562 = assay: Growth inhibition of human K562 cells after 48 hrs by sulforhodamine B assay; details: K562, 48 h; summary of the method: as §1
smiles,measurement,setting,value
COC(=O)/C(=C\c1c(-c2ccccc2)[nH]c2ccccc12)S(C)(=O)=O,GI50,[1],5.1 µM
same,GI50,TK-10,7.7 µM
same,GI50,SK-MEL-2,11.8 µM
same,GI50,HOP-62,10.7 µM
same,GI50,HT-29,3.6 µM
same,GI50,UO-31,5.5 µM
same,GI50,M14,3.3 µM
same,GI50,CAKI-1,1.8 µM
same,GI50,[2],8.9 µM
same,GI50,[3],6.2 µM
same,GI50,SF-268,4.3 µM
same,GI50,A498,6.6 µM
same,GI50,NCI-H522,3.1 µM
same,GI50,UACC-257,11.2 µM
same,GI50,786-0,7.5 µM
same,GI50,SR,8.1 µM
same,GI50,[4],8.8 µM
same,GI50,DU-145,2.5 µM
same,GI50,[5],3.1 µM
same,GI50,NCI-H460,3.5 µM
same,GI50,Malme-3M,12.2 µM
same,GI50,[6],3.5 µM
same,GI50,OVCAR-3,1.9 µM
same,GI50,A549,5.3 µM
same,GI50,[7],7.2 µM
same,GI50,NCI-H226,5 µM
same,GI50,OVCAR-5,19.6 µM
same,GI50,[8],6.6 µM
same,GI50,SK-MEL-28,6 µM
same,GI50,OVCAR-8,6.3 µM
same,GI50,[9],3.3 µM
same,GI50,NCI-H322M,7.4 µM
same,GI50,SNB-19,8.7 µM
same,GI50,PC-3,4.2 µM
same,GI50,MDA-MB-468,5.4 µM
same,GI50,MCF7,2.9 µM
same,GI50,IGROV-1,1.7 µM
same,GI50,[10],4.4 µM
same,GI50,SNB-75,2.3 µM
same,GI50,[11],3.1 µM
same,GI50,UACC-62,3.3 µM
same,GI50,[12],4.3 µM
same,GI50,T47D,2.8 µM
same,GI50,[13],4.7 µM
N#CC(C#N)=Cc1c(-c2ccccc2)[nH]c2ccccc12,GI50,[1],3.3 µM
same,GI50,TK-10,5.3 µM
same,GI50,SK-MEL-2,27.6 µM
same,GI50,HOP-62,11.3 µM
same,GI50,HT-29,0.526 µM
same,GI50,UO-31,11.1 µM
same,GI50,M14,1.9 µM
same,GI50,CAKI-1,6.1 µM
same,GI50,[2],5.8 µM
same,GI50,[3],0.582 µM
same,GI50,SF-268,13.4 µM
same,GI50,A498,3 µM
same,GI50,NCI-H522,9.6 µM
same,GI50,UACC-257,28.1 µM
same,GI50,786-0,8.6 µM
same,GI50,[4],10.4 µM
same,GI50,DU-145,3.3 µM
same,GI50,[5],2.1 µM
same,GI50,SK-MEL-5,1.1 µM
same,GI50,NCI-H460,2.1 µM
same,GI50,Malme-3M,26 µM
same,GI50,[6],2.3 µM
same,GI50,OVCAR-3,1.8 µM
same,GI50,A549,4.6 µM
same,GI50,[7],3.3 µM
same,GI50,NCI-H226,4.1 µM
same,GI50,OVCAR-5,19.7 µM
same,GI50,[8],7.7 µM
same,GI50,SK-MEL-28,5.1 µM
same,GI50,OVCAR-8,6 µM
same,GI50,[9],0.826 µM
same,GI50,NCI-H322M,11.4 µM
same,GI50,SNB-19,5.7 µM
same,GI50,PC-3,3 µM
same,GI50,MDA-MB-468,1 µM
same,GI50,MCF7,1.1 µM
same,GI50,IGROV-1,0.757 µM
same,GI50,[10],1.8 µM
same,GI50,SNB-75,2 µM
same,GI50,[11],1.6 µM
same,GI50,UACC-62,2.6 µM
same,GI50,[12],9.4 µM
same,GI50,K562,0.478 µM
same,GI50,T47D,4.6 µM
same,GI50,[13],43.2 µM
CC(=O)/C(=C\c1c(-c2ccccc2)[nH]c2ccccc12)S(=O)(=O)c1ccccc1,GI50,[1],1.4 µM
same,GI50,TK-10,3.8 µM
same,GI50,SK-MEL-2,1.4 µM
same,GI50,HOP-62,1.2 µM
same,GI50,HT-29,0.589 µM
same,GI50,UO-31,1.6 µM
same,GI50,M14,0.521 µM
same,GI50,CAKI-1,2.4 µM
same,GI50,[2],3.3 µM
same,GI50,[3],2.2 µM
same,GI50,SF-268,3.4 µM
same,GI50,A498,2 µM
same,GI50,NCI-H522,1.3 µM
same,GI50,UACC-257,2.2 µM
same,GI50,786-0,1.6 µM
same,GI50,[4],1.4 µM
same,GI50,DU-145,3 µM
same,GI50,[5],1.3 µM
same,GI50,SK-MEL-5,0.832 µM
same,GI50,NCI-H460,1.1 µM
same,GI50,Malme-3M,2.1 µM
same,GI50,[6],5 µM
same,GI50,OVCAR-3,1.6 µM
same,GI50,A549,7.2 µM
same,GI50,[7],1.3 µM
same,GI50,NCI-H226,1.9 µM
same,GI50,OVCAR-5,2 µM
same,GI50,[8],5.9 µM
same,GI50,SK-MEL-28,2 µM
same,GI50,OVCAR-8,2.5 µM
same,GI50,[9],0.52 µM
same,GI50,NCI-H322M,6.1 µM
same,GI50,SNB-19,6.1 µM
same,GI50,PC-3,2.5 µM
same,GI50,MDA-MB-468,1.7 µM
same,GI50,MCF7,0.945 µM
same,GI50,IGROV-1,1.5 µM
same,GI50,[10],1.7 µM
same,GI50,SNB-75,1.7 µM
same,GI50,[11],2.4 µM
same,GI50,UACC-62,1 µM
same,GI50,[12],1.9 µM
same,GI50,K562,0.442 µM
same,GI50,T47D,1.4 µM
same,GI50,[13],1.6 µM
